This note sets out measurements from ChEMBL document CHEMBL4304816, “A Novel Biphenyl-based Chemotype of Retinoid X Receptor Ligands Enables Subtype and Heterodimer Preferences” (ACS Med Chem Lett, 2019).

What all share (assay type): cell-based
Assay [1] in a line: Agonist activity at full-length human RXR/LXR expressed in HEK293T cells at 20 uM after 14 to 16 hrs by dual-glo luciferase reporter gene assay relative to untreated control. Particulars: HEK-293T, read-out: Activity. The gist of the method: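 RXR:LXR or RXR:PPARγ heterodimer reporter assay with test compound alone. Activation expressed relative to 0.1% DMSO vehicle. Three independent experiments, each in duplicate; mean reported.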

The target of assay [2] is T1, Peroxisome proliferator-activated receptor gamma (Homo sapiens) (UniProt P37231).
T1 sequence (whole entry): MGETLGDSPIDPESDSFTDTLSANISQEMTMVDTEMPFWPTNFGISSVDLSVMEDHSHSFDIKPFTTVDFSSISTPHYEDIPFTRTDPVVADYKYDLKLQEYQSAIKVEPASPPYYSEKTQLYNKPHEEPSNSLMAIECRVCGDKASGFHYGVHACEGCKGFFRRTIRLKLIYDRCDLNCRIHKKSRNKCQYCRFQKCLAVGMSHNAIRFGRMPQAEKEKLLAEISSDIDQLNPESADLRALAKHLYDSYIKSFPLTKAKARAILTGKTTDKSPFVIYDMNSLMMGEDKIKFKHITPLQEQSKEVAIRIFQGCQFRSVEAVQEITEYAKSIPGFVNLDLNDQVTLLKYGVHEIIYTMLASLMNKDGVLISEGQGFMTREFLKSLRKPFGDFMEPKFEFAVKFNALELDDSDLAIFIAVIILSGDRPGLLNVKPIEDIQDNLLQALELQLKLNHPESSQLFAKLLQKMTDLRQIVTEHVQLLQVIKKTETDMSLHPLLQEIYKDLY
Briefly: Agonist activity at Gal4-LBD fused PPARgamma (unknown origin) expressed in HEK293T cells at 20 uM after 14 to 16 hrs by dual-Glo luciferase assay. The gist of the method:
(§1)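 Gal4-hybrid reporter gene selectivity panel of related nuclear receptors (PPARα/β/γ, RARα/β/γ) in HEK293T cells. Activity is read as mean fold activation versus 0.1% DMSO vehicle, n ≥ 2.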

The species named for another assay is Homo sapiens. Briefly: Agonist activity at full-length human PPARgamma/RXR expressed in HEK293T cells at 20 uM after 14 to 16 hrs in presence of 1 uM rosiglitazone by dual-glo luciferase reporter gene assay relative to rosiglitazone. The gist of the method:
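RXR:PPARγ heterodimer reporter assay run with reference PPARγ agonist rosiglitazone (1 μM) co-applied. Read-out is mean relative synergistic activation, from three independent experiments each run in duplicate.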
(In a reporter assay the amount or activity of a reporter protein is the signal.)

For assay [3], the target named is T2, Peroxisome proliferator-activated receptor delta (Homo sapiens) (UniProt Q03181).
T2 sequence (whole entry): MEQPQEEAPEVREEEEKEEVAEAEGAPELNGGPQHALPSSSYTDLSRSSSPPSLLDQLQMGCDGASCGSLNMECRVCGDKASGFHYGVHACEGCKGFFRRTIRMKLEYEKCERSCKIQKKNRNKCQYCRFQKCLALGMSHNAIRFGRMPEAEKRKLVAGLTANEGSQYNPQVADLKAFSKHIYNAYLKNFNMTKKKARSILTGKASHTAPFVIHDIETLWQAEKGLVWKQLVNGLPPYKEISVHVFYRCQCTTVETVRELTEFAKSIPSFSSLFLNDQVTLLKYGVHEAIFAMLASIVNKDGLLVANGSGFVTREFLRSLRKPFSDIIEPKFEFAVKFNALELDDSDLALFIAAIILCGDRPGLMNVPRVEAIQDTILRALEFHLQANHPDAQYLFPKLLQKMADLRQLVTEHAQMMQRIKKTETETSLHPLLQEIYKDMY
The experiment in a line: Agonist activity at Gal4-LBD fused PPARbeta (unknown origin) expressed in HEK293T cells at 20 uM after 14 to 16 hrs by dual-Glo luciferase assay. In outline:
as §1

The target in assay [4] is T3, Retinoic acid receptor RXR-gamma (Homo sapiens) (UniProt P48443).
T3 sequence (whole entry): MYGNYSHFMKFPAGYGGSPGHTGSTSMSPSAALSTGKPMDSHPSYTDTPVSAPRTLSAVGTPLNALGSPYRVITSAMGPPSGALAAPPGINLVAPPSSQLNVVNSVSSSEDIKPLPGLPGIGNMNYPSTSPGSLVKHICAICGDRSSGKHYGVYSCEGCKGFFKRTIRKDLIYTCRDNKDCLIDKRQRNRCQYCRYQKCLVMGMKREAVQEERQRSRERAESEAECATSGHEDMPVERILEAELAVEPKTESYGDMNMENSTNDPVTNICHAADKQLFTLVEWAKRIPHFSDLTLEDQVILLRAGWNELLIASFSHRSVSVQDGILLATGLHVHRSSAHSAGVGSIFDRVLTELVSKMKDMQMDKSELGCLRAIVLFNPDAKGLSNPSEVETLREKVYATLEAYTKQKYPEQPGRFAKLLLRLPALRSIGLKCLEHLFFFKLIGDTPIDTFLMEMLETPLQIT
Briefly: Agonist activity at Gal4-LBD fused RXRgamma (unknown origin) expressed in HEK293T cells assessed as fold activation at 10 uM after 14 to 16 hrs by dual-Glo luciferase assay relative to untreated control. In outline:
(§2)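 Gal4-hybrid RXRα/β/γ reporter gene assays in HEK293T cells. Fold activation is the maximal fold activation versus 0.1% DMSO.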

The target in assay [5] is T4, Retinoic acid receptor RXR-beta (Homo sapiens) (UniProt P28702).
T4 sequence (whole entry): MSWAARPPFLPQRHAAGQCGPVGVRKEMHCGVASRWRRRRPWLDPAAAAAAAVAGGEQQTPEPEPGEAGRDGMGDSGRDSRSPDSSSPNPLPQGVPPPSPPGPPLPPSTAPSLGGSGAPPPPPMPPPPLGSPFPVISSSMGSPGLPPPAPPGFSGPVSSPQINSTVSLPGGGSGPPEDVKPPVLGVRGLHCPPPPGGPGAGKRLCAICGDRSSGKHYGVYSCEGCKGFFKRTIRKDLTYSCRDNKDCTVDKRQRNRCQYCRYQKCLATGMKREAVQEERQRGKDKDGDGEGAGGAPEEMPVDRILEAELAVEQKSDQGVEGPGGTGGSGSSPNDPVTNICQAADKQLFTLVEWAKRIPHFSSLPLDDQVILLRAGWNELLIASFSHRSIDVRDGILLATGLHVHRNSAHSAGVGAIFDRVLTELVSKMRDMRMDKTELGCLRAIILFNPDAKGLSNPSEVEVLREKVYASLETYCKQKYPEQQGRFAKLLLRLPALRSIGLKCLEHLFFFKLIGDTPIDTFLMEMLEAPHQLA
The experiment in a line: Agonist activity at Gal4-LBD fused RXRbeta (unknown origin) expressed in HEK293T cells assessed as fold activation after 14 to 16 hrs by dual-Glo luciferase assay relative to untreated control. The gist of the method:
as §2

Assay [6] deals with T3, Retinoic acid receptor RXR-gamma (Homo sapiens). Briefly: Agonist activity at Gal4-LBD fused RXRgamma (unknown origin) expressed in HEK293T cells at 10 uM after 14 to 16 hrs by dual-Glo luciferase assay.

Active and inactive are the calls of the source. The rule behind the calls is not given here.

Turning to `Cc1cc(-c2ccc(C(=O)O)cc2)cc(C(C)(C)C)c1`, the activity at 20 µM in assay [1] stood at 87%. For the same compound, the Activity result in assay [2] and in assay [3] was “Active” throughout. The Activity in the assay filed under Homo sapiens worked out at 46%.

Turning to `Cc1cc(-c2cc(C(C)(C)C)cc(C(C)(C)C)c2)ccc1C(=O)O`, the fold change (FC) in assay [4] is 1; in assay [5] it was 38. In addition, in assay [6], the Activity entry was “inactive”.
